Assay results pooled from the literature.
Protocols differ between the studies behind these lines.
Read-out: cell growth or viability

For `O=C(Nc1ccc(CN2CCOCC2)c(C(F)(F)F)c1)c1ccc(C#Cc2cccc3cnccc23)cn1`, the IC50 was greater than 180 µM (IMR-90; MTT).
For `CC(C)/N=C1\c2cc(C(N)=O)nc3c(N)c(Cl)c(N)c(c23)N1C`, the IC50 was 0.5 µM (HCC44).
For `COc1cc(N2CCC(N3CCN(C)CC3)CC2)ccc1Nc1ncc(Cl)c(Nc2ccccc2S(=O)(=O)C(C)C)n1`, the IC50 was 0.25 µM (RD; 72 h).
`CCSC(=O)c1ncn2c(=O)n(C)nnc12` has an IC50 of 165 µM (U-118-MG; resazurin; 7 days).
`CN(C)C/C=C/C(=O)Nc1cc2c(Nc3ccc(F)c(Cl)c3)ncnc2cc1O[C@H]1CCOC1` has an IC50 of 3.1 µM (Caco-2; MTT; 72 h).
`CCCCCC/N=C1\c2cc(C(N)=O)nc3c(N)c(Cl)c(N)c(c23)N1C` gave an IC50 of 1.1 µM (HCC44).
`COc1cc([C@@H]2c3cc4c(cc3[C@@H](O[C@@H]3O[C@@H]5CO[C@@H](C)O[C@H]5[C@H](O)[C@H]3O)[C@H]3COC(=O)[C@H]23)OCO4)cc(OC)c1O` gave an IC50 of 15.3 µM (Caco-2; MTS; 48 h).
With `COc1cc([C@@H]2c3cc4c(cc3[C@@H](O[C@@H]3O[C@@H]5CO[C@@H](C)O[C@H]5[C@H](O)[C@H]3O)[C@H]3COC(=O)[C@H]23)OCO4)cc(OC)c1O` the IC50 was 16.5 µM (Caco-2; MTS; 72 h).
`COc1cc(/C=C/C(=O)CC(=O)/C=C/c2ccc(O)c(OC)c2)ccc1O` gave an IC50 of greater than 25 µM (LLC-PK1; MTT; 72 h).
With `CC(C)c1cc(C(=O)N2Cc3ccccc3C2)c(O)c2c1CCC2` the IC50 was 57.4 µM (UMUC3; ATP luminescence; 72 h).
The IC50 of `O=c1[nH]cc(F)c(=O)[nH]1` is reported as 21.1 µM (RD; WST-1; 48 h).
`CC(C)c1cc(C(=O)N2Cc3ccccc3C2)c(O)c2c1CCCC2=O` gave an IC50 of greater than 100 µM (UMUC3; ATP luminescence; 72 h).
With `Nc1ncnc2c1ncn2[C@@H]1O[C@H](CO)[C@@H](O)[C@H]1O` the IC50 was 66.5 µM (RD; WST-1; 48 h).
For `Cc1cccc(-n2ncc(Br)c(Br)c2=O)c1`, the IC50 was 0.74 µM (NCI-H1650; resazurin; 96 h).
For `Cc1ncn2c(=O)n(C)nnc12`, the IC50 was 7 µM (U-118-MG; resazurin; 7 days).
`CC(C)c1cc(C(=O)N2Cc3ccccc3C2)c(O)c2cc[nH]c12` gave an IC50 of greater than 100 µM (UMUC3; ATP luminescence; 72 h).
`CC(O)(CS(=O)(=O)c1ccc(F)cc1)C(=O)Nc1ccc(C#N)c(C(F)(F)F)c1` (stereo not drawn) gave an IC50 of 9 µM (LAPC4; MTT; 7 days).
`CS(=O)(=O)c1ccc(-n2cc(/C=N/N=c3\[nH]c(-c4ccc(Br)cc4)cs3)c(-c3ccc(Br)cc3)n2)cc1` gave an IC50 of 59.8 µM (F180; MTT; 48 h).
The IC50 of `CON=C1CCc2c(O)c(C(=O)N3Cc4ccccc4C3)cc(C(C)C)c21` is reported as 78.2 µM (UMUC3; ATP luminescence; 72 h).
With `COc1cc(Nc2nccc(-c3cnn4nc(OC)ccc34)n2)cc(C(F)(F)F)c1` the IC50 was 0.16 µM (LoVo; ATP luminescence).
For `COc1cc(/C=C/C(=O)/C=C/c2c(C)nn(-c3ccccc3)c2Cl)cc(OC)c1O`, the IC50 was 12.9 µM (LLC-PK1; MTT; 72 h).
`COc1ccc(-c2nn(-c3ccc(S(C)(=O)=O)cc3)cc2C=N/N=c2\[nH]c(-c3ccc([N+](=O)[O-])cc3)cs2)cc1` has an IC50 of 28.5 µM (F180; MTT; 48 h).
For `CC(C)C[C@H](NC(=O)[C@H](Cc1ccccc1)NC(=O)c1cnccn1)B(O)O`, the IC50 was 0.016 µM (NCI-H1581; ATP luminescence).
The IC50 of `COc1cc(/C=C/C(=O)/C=C/c2c(C)nn(-c3ccccc3)c2Cl)ccc1O` is reported as 9.56 µM (LLC-PK1; MTT; 72 h).
With `c1csc([I+]c2cccs2)c1` the IC50 was roughly 0.5 µM (Caco-2; trypan blue; 48 h).
The IC50 of `CC(C)Cc1ccc(-c2nn(-c3ccc(S(C)(=O)=O)cc3)cc2/C=N/N=c2\[nH]c(-c3ccc([N+](=O)[O-])cc3)cs2)cc1` is reported as 23.6 µM (F180; MTT; 48 h).
With `CC(C)c1cc(C(=O)N2Cc3ccccc3C2)c(O)c2c1C(=O)C(C(F)(F)F)C2` (stereo not drawn) the IC50 was 59.6 µM (UMUC3; ATP luminescence; 72 h).
With `Cc1cc(Nc2ncc(Cl)c(Nc3ccccc3S(=O)(=O)C(C)C)n2)c(OC(C)C)cc1C1CCNCC1` the IC50 was 2.18 µM (RD; 72 h).
`CC(C)c1cc(C(=O)N2Cc3ccccc3C2)c(O)c2c1C(=O)CC2` has an IC50 of 55.6 µM (UMUC3; ATP luminescence; 72 h).
`Cn1nnc2c(C(N)=O)ncn2c1=O` has an IC50 of 944 µM (U-118-MG; MTT; 72 h).
`CC(C)c1cc(C(=O)N2Cc3ccccc3C2)c(O)c2cn[nH]c12` gave an IC50 of greater than 100 µM (UMUC3; ATP luminescence; 72 h).
`CC(=O)O[C@H]1C(=O)[C@@]2(C)[C@H]([C@H](OC(=O)c3ccccc3)[C@]3(O)C[C@H](OC(=O)[C@H](O)[C@@H](NC(=O)c4ccccc4)c4ccccc4)C(C)=C1C3(C)C)[C@]1(OC(C)=O)CO[C@@H]1C[C@@H]2O` gave an IC50 of 0.73 µM (LLC-PK1; MTT; 72 h).
`Cc1ccc(-c2nn(-c3ccc(S(C)(=O)=O)cc3)cc2/C=N\N=c2/[nH]c(-c3ccc([N+](=O)[O-])cc3)cs2)cc1` gave an IC50 of 99.5 µM (F180; MTT; 48 h).
